Reference: ChEMBL document CHEMBL3244400, “Synthesis of 3,4-dihydro-4-oxothieno[2,3-d]pyrimidine-2-carboxylates, a new series of orally active antiallergy agents” (J Med Chem, 1979)
Active and inactive are the calls of the source. No cut-off for these calls is given here.

What was measured:
Rattus norvegicus [1] = test: Antiallergic activity against egg albumin-induced anaphylaxis in po dosed sensitized rat compound administered 15 mins prior to antigen challenge as single dose by passive cutaneous anaphylaxis test; format: functional
Procedure, shortened: (§1)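 Male Sprague–Dawley or Wistar rats (100–150 g) were passively sensitized by two intradermal dilutions of rat anti-egg-albumin serum, which was mainly IgE and raised with EA im (10 mg/kg) plus killed pertussis vaccine iv. After 48 h, drug or vehicle was given. Rats were then challenged iv with EA plus Evans Blue (25 mg/kg each). Spot diameter was read 20–30 min later; ≥5 rats/compound. % inhibition was calculated versus control mean diameter.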

Mast cell [2] = test: Inhibition of histamine release in Sprague-Dawley rat peritoneal mast cells at 20 uM after 10 mins by fluorimetry relative to control; format: functional
Procedure, shortened: (§2)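 Peritoneal lavage cells from male Sprague–Dawley rats (200–300 g) were sensitized for 2 h at 37 °C in rat anti-EA serum with heparin. Cells were resuspended in buffered HBSS and challenged with EA. Drug was added together with antigen. After 10 min incubation, histamine was measured fluorimetrically. % inhibition was calculated versus release without drug.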

Rattus norvegicus [3] = test: Antiallergic activity against egg albumin-induced anaphylaxis in sensitized rat at 30 mg/kg, po administered 15 mins prior to antigen challenge as single dose measured up to 4 hrs by passive cutaneous anaphylaxis test; format: functional, organism-based; set-up: dose 30 mg/kg; procedure, shortened: as §1
Rattus norvegicus [4] = test: Inhibition of egg albumin-induced allergic bronchospasm in sensitized, spontaneously breathing and anesthesized Harlan-Wistar rat assessed as drop in pulmonary arterial blood pressure at 0.78 mg/kg administered intraduodenally 15 min prior to antigen challenge (reference value: 32.2 +/- 4.7 %); format: functional; settings: route intraduodenal
Procedure, shortened: (§3)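 Male Harlan-Wistar rats (225–275 g) were sensitized with EA im (1 mg/rat) plus pertussis vaccine ip. After 13–15 days they were urethane-anesthetized (1.5 g/kg ip). Drug was given intraduodenally in methocel or iv in saline, then EA 2 mg/rat iv. Pulmonary ventilation pressure and mean arterial pressure were recorded. Individual responses were compared with a separate vehicle-control group mean; 4–15 rats/group.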

Rattus norvegicus [5] = test: Inhibition of egg albumin-induced allergic bronchospasm in sensitized, spontaneously breathing and anesthesized Harlan-Wistar rat assessed as inhibition of control allergic bronchospasm response compound administered intraduodenally 15 min prior to antigen challenge; format: functional; procedure, shortened: as §3
Rattus norvegicus [6] = test: Inhibition of egg albumin-induced allergic bronchospasm in sensitized, spontaneously breathing and anesthesized Harlan-Wistar rat assessed as drop in mean arterial blood pressure at 0.39 mg/kg administered intraduodenally 15 min prior to antigen challenge (reference value: 46.3 +/- 3.5 %); format: functional; settings: route intraduodenal; procedure, shortened: as §3
Rattus norvegicus [7] = test: Inhibition of egg albumin-induced allergic bronchospasm in sensitized, spontaneously breathing and anesthesized Harlan-Wistar rat assessed as inhibition of control allergic bronchospasm response at 3.125 mg/kg administered intraduodenally 15 min prior to antigen challenge; format: functional; settings: route intraduodenal; procedure, shortened: as §3
Rattus norvegicus [8] = test: Inhibition of egg albumin-induced allergic bronchospasm in sensitized, spontaneously breathing and anesthesized Harlan-Wistar rat assessed as inhibition of control allergic bronchospasm response at 0.78 mg/kg administered intraduodenally 15 min prior to antigen challenge; format: functional; settings: route intraduodenal; procedure, shortened: as §3
Mast cell [9] = test: Inhibition of histamine release in Sprague-Dawley rat peritoneal mast cells at 5 uM after 10 mins by fluorimetry relative to control; format: functional; procedure, shortened: as §2
Rattus norvegicus [10] = test: Inhibition of egg albumin-induced allergic bronchospasm in sensitized, spontaneously breathing and anesthesized Harlan-Wistar rat assessed as inhibition of control allergic bronchospasm response at 0.39 mg/kg administered intraduodenally 15 min prior to antigen challenge; format: functional; settings: route intraduodenal; procedure, shortened: as §3
Rattus norvegicus [11] = test: Inhibition of egg albumin-induced allergic bronchospasm in sensitized, spontaneously breathing and anesthesized Harlan-Wistar rat assessed as inhibition of control allergic hypotension response at 0.78 mg/kg administered intraduodenally 15 min prior to antigen challenge; format: functional; settings: route intraduodenal; procedure, shortened: as §3
Rattus norvegicus [12] = test: Inhibition of egg albumin-induced allergic bronchospasm in sensitized, spontaneously breathing and anesthesized Harlan-Wistar rat assessed as inhibition of control allergic hypotension response at 3.125 mg/kg administered intraduodenally 15 min prior to antigen challenge; format: functional; settings: route intraduodenal; procedure, shortened: as §3
Rattus norvegicus [13] = test: Inhibition of egg albumin-induced allergic bronchospasm in sensitized, spontaneously breathing and anesthesized Harlan-Wistar rat assessed as drop in pulmonary arterial blood pressure at 0.39 mg/kg administered intraduodenally 15 min prior to antigen challenge (reference value: 32.2 +/- 4.7 %); format: functional; settings: route intraduodenal; procedure, shortened: as §3
Rattus norvegicus [14] = test: Inhibition of egg albumin-induced allergic bronchospasm in sensitized, spontaneously breathing and anesthesized Harlan-Wistar rat assessed as inhibition of control allergic hypotension response at 0.39 mg/kg administered intraduodenally 15 min prior to antigen challenge; format: functional; settings: route intraduodenal; procedure, shortened: as §3
Rattus norvegicus [15] = test: Inhibition of egg albumin-induced allergic bronchospasm in sensitized, spontaneously breathing and anesthesized Harlan-Wistar rat assessed as drop in pulmonary arterial blood pressure at 3.125 mg/kg administered intraduodenally 15 min prior to antigen challenge (reference value: 32.2 +/- 4.7 %); format: functional; settings: route intraduodenal; procedure, shortened: as §3
Mast cell [16] = test: Inhibition of histamine release in Sprague-Dawley rat peritoneal mast cells at 1.25 uM after 10 mins by fluorimetry relative to control; format: functional; procedure, shortened: as §2
Rattus norvegicus [17] = test: Inhibition of egg albumin-induced allergic bronchospasm in sensitized, spontaneously breathing and anesthesized Harlan-Wistar rat assessed as inhibition of control allergic hypotension response compound administered intraduodenally 15 min prior to antigen challenge; format: functional; settings: in the assay text read “bronchospasm response” for “hypotension response”; procedure, shortened: as §3
Rattus norvegicus [18] = test: Inhibition of egg albumin-induced allergic bronchospasm in sensitized, spontaneously breathing and anesthesized Harlan-Wistar rat assessed as drop in mean arterial blood pressure at 3.125 mg/kg administered intraduodenally 15 min prior to antigen challenge (reference value: 46.3 +/- 3.5 %); format: functional; settings: route intraduodenal; procedure, shortened: as §3
Rattus norvegicus [19] = test: Inhibition of egg albumin-induced allergic bronchospasm in sensitized, spontaneously breathing and anesthesized Harlan-Wistar rat assessed as drop in mean arterial blood pressure at 0.78 mg/kg administered intraduodenally 15 min prior to antigen challenge (reference value: 46.3 +/- 3.5 %); format: functional; settings: route intraduodenal; procedure, shortened: as §3
Plasma = test: Drug metabolism in Sprague-Dawley rat plasma assessed as sodium 2-carboxy-6-ethyl-4a,7a-dihydrothieno[2,3-d]pyrimidin-4-olate formation at 50 mg/kg, po; format: ADME, organism-based; set-up: dose 50 mg/kg, route oral; settings: in vivo
Procedure, shortened: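 Mature Sprague–Dawley rats (150–200 g) were fasted overnight and given a single 50 mg/kg oral dose. Blood was taken at 0.5–6 h, two rats per time point. Plasma (1 mL) was acidified to pH 1–2 and extracted twice with CHCl₃. The dried residue was taken up in methanol and quantified by reverse-phase C-18 HPLC.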

Rattus norvegicus [20] = test: Antiallergic activity against egg albumin-induced anaphylaxis in sensitized rat at 5 mg/kg, po administered 15 mins prior to antigen challenge as single dose measured up to 4 hrs by passive cutaneous anaphylaxis test; format: functional, organism-based; set-up: dose 5 mg/kg; procedure, shortened: as §1
Rattus norvegicus [21] = test: Antiallergic activity against egg albumin-induced anaphylaxis in sensitized rat at 25 mg/kg, po administered 15 mins prior to antigen challenge as single dose measured up to 4 hrs by passive cutaneous anaphylaxis test; format: functional, organism-based; set-up: dose 25 mg/kg; procedure, shortened: as §1
Rattus norvegicus [22] = test: Antiallergic activity against egg albumin-induced anaphylaxis in iv dosed sensitized rat compound administered 15 mins prior to antigen challenge as single dose by passive cutaneous anaphylaxis test; format: functional; procedure, shortened: as §1
Rattus norvegicus [23] = test: Antiallergic activity against egg albumin-induced anaphylaxis in sensitized rat at 10 mg/kg, po administered 15 mins prior to antigen challenge as single dose measured up to 4 hrs by passive cutaneous anaphylaxis test; format: functional, organism-based; set-up: dose 10 mg/kg; procedure, shortened: as §1
Rattus norvegicus [24] = test: Antiallergic activity against egg albumin-induced anaphylaxis in sensitized rat at 50 mg/kg, po administered 15 mins prior to antigen challenge as single dose measured up to 4 hrs by passive cutaneous anaphylaxis test; format: functional, organism-based; set-up: dose 50 mg/kg; procedure, shortened: as §1

SMILES: CCOC(=O)c1nc2sc(CC(C)C)c(C)c2c(=O)[nH]1
- ED50 (Rattus norvegicus [1]): 8.1 mg/kg

SMILES: Cc1csc2nc(C(=O)[O-])nc([O-])c12.O.[Na+].[Na+]
- ED50 (Rattus norvegicus [1]): 50 mg/kg

SMILES: CCOC(=O)c1nc2sc(CC)cc2c(=O)[nH]1
- inhibition at 20 µM (Mast cell [2]): 82%
- Activity (Rattus norvegicus [3]): Active
- inhibition in vivo at 0.78 mg/kg (Rattus norvegicus [4]): 29.2%
- inhibition (Rattus norvegicus [5]): Dose-dependent effect
- ED50 (Rattus norvegicus [5]; intraduodenal): 1 mg/kg
- inhibition in vivo at 0.39 mg/kg (Rattus norvegicus [6]): 48.7%
- inhibition in vivo at 3.125 mg/kg (Rattus norvegicus [7]): 53.6%
- inhibition in vivo at 0.78 mg/kg (Rattus norvegicus [8]): 27.8%
- inhibition at 5 µM (Mast cell [9]): 55%
- inhibition in vivo at 0.39 mg/kg (Rattus norvegicus [10]): 4.3%
- inhibition in vivo at 0.78 mg/kg (Rattus norvegicus [11]): 5.2%
- inhibition in vivo at 3.125 mg/kg (Rattus norvegicus [12]): 18.9%
- inhibition in vivo at 0.39 mg/kg (Rattus norvegicus [13]): 48.8%
- inhibition in vivo at 0.39 mg/kg (Rattus norvegicus [14]): 2.7%
- inhibition in vivo at 3.125 mg/kg (Rattus norvegicus [15]): 17.1%
- inhibition at 1.25 µM (Mast cell [16]): 19%
- inhibition (Rattus norvegicus [17]): Dose-dependent effect
- ED50 (Rattus norvegicus [17]; intraduodenal): 1 mg/kg
- inhibition in vivo at 3.125 mg/kg (Rattus norvegicus [18]): 42.4%
- inhibition in vivo at 0.78 mg/kg (Rattus norvegicus [19]): 51.8%
- Drug metabolism (Plasma): metabolite_detected
- ED50 (Rattus norvegicus [1]): 2.4 mg/kg

SMILES: CCCCCCc1sc2nc(C(=O)OCC)oc(=O)c2c1C
- ED50 (Rattus norvegicus [1]): 8.2 mg/kg

SMILES: CCOC(=O)c1nc2sc(C(C)=O)c(C)c2c(=O)o1
- Activity (Rattus norvegicus [20]): inactive

SMILES: CCc1sc2nc(C(=O)O)nc(O)c2c1N
- Activity (Rattus norvegicus [21]): inactive

SMILES: CC(C)c1cc2c([O-])nc(C(=O)[O-])nc2s1.O.[Na+].[Na+]
- ED50 (Rattus norvegicus [22]): 1 mg/kg
- ED50 (Rattus norvegicus [1]): > 10 mg/kg

SMILES: CCc1sc2nc(C(=O)[O-])nc([O-])c2c1C.O.[Na+].[Na+]
- ED50 (Rattus norvegicus [1]): 10 mg/kg

SMILES: CCCCCCc1cc2c(=O)oc(C(=O)OCC)nc2s1
- Activity (Rattus norvegicus [23]): inactive

SMILES: CCOC(=O)c1nc2sc(CC(C)C)c(C)c2c(=O)o1
- Activity (Rattus norvegicus [20]): inactive

SMILES: CCOC(=O)c1nc2sc(CC)c(I)c2c(=O)[nH]1
- ED50 (Rattus norvegicus [1]): 8.1 mg/kg

SMILES: Cc1c(CC(C)C)sc2nc(C(=O)O)[nH]c(=O)c12
- Activity (Rattus norvegicus [3]): Active

SMILES: CC(=O)c1sc2nc(C(=O)O)nc(O)c2c1C
- Activity (Rattus norvegicus [24]): inactive

SMILES: CCOC(=O)c1nc2sc(C(C)=O)c(C)c2c(=O)[nH]1
- ED50 (Rattus norvegicus [1]): 25 mg/kg

SMILES: O.O=C([O-])c1nc([O-])c2c3c(sc2n1)CCCC3.[Na+].[Na+]
- ED50 (Rattus norvegicus [1]): 50 mg/kg

SMILES: CCc1cc2c([O-])nc(C(=O)[O-])nc2s1.O.[Na+].[Na+]
- inhibition at 20 µM (Mast cell [2]): 73%
- ED50 (Rattus norvegicus [22]): 1.2 mg/kg
- inhibition at 5 µM (Mast cell [9]): 51%
- inhibition at 1.25 µM (Mast cell [16]): 22%
- ED50 (Rattus norvegicus [1]): 13 mg/kg

SMILES: CCCCCCc1cc2c(=O)[nH]c(C(=O)OCC)nc2s1
- ED50 (Rattus norvegicus [1]): > 5 mg/kg

SMILES: CCOC(=O)c1nc2sccc2c(=O)[nH]1
- ED50 (Rattus norvegicus [1]): > 25 mg/kg

SMILES: CCOC(=O)c1nc2sc(CC)c(C)c2c(=O)[nH]1
- ED50 (Rattus norvegicus [1]): 11.3 mg/kg

SMILES: CCOC(=O)c1nc2sc(CC)cc2c(=O)o1
- ED50 (Rattus norvegicus [1]): 34.4 mg/kg

SMILES: CCOC(=O)c1nc2sc(CC)c(N)c2c(=O)[nH]1
- ED50 (Rattus norvegicus [1]): 10 mg/kg

SMILES: CCCCCCc1sc2nc(C(=O)OCC)[nH]c(=O)c2c1C
- ED50 (Rattus norvegicus [1]): 50 mg/kg

SMILES: CCCCCCc1cc2c([O-])nc(C(=O)[O-])nc2s1.O.[Na+].[Na+]
- ED50 (Rattus norvegicus [1]): 17.7 mg/kg

SMILES: CCOC(=O)c1nc2sc(C(C)C)cc2c(=O)[nH]1
- ED50 (Rattus norvegicus [1]): 17.9 mg/kg

SMILES: CCOC(=O)C(=O)Nc1sccc1C(N)=O
- Activity (Rattus norvegicus [3]): Active
- ED50 (Rattus norvegicus [22]): 0.2 mg/kg
- ED50 (Rattus norvegicus [1]): 4.5 mg/kg

SMILES: CCOC(=O)c1nc2scc(C)c2c(=O)[nH]1
- ED50 (Rattus norvegicus [1]): 50 mg/kg

SMILES: CCOC(=O)c1nc2sc(N)c(C)c2c(=O)[nH]1
- ED50 (Rattus norvegicus [1]): < 50 mg/kg

SMILES: CCOC(=O)c1nc2sc(CC)c(C)c2c(=O)o1
- Activity (Rattus norvegicus [20]): inactive

SMILES: CCOC(=O)c1nc2sc(C(C)C)cc2c(=O)o1
- ED50 (Rattus norvegicus [1]): > 10 mg/kg

SMILES: Cc1c(CC(C)C)sc2nc(C(=O)[O-])nc([O-])c12.O.[K+].[K+]
- ED50 (Rattus norvegicus [22]): 0.14 mg/kg
- ED50 (Rattus norvegicus [1]): 2.7 mg/kg
